Source: PMC7559020 (ACS infectious diseases, 2020)
Read-outs that look alike come from different tables or passages of the source.

Assays:
DENV2 = experiment: Viral plaque reduction assay, DENV2 in A549 cells; assay type: cell-based; details: read-out: EC50-DN2 (A549)
ZIKV [1] = experiment: Viral titer reduction assay, ZIKV in A549 cells; assay type: cell-based, Zika virus
Procedure, shortened: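 ZIKV infection of human A549 lung carcinoma cells with test compound over a dose range. Virus titre reduction measured, run in triplicate. EC50 obtained by nonlinear regression fit of the dose–response curve.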

DENV2 NS2B–NS3 protease = DENV2 NS2B–NS3 protease (Dengue virus type 2, UniProt P29990); experiment: NS2B–NS3 protease inhibition assay; assay type: biochemical
ZIKV [2] = experiment: ZIKV viremia mouse model; assay type: in vivo, Zika virus; details: data not shown
DENV2 replicon = DENV2 replicon assay; assay type: cell-based; details: Dengue virus, DENV2, BHK-21, 48 h, read-out: EC50-DN2 (DENV2 replicon cell line)
A549 cells = experiment: WST-8 cell proliferation; details: read-out: CC50 (A549); cell viability, A549 cells, 48 h
ZIKV NS3 = experiment: Western blot of ZIKV NS3 and polyprotein precursor in infected A549 cells; assay type: cell-based, Zika virus; details: A549, MOI 0.1, 48 h
Procedure, shortened: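 Preseeded A549 cells were treated with a dose series of test compound or DMSO and infected with ZIKV at MOI 0.1. At 48 h post-infection, cells were washed, harvested, given protease inhibitor cocktail and lysed in SDS-PAGE loading buffer (95 °C, 10 min). Blots were probed with anti-ZIKV NS3 and anti-GAPDH. PP and NS3 band intensities were normalised to GAPDH, N = 3.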

ZIKV [3] = experiment: ZIKV infection of 3D mini-brain organoids; assay type: cell-based, Zika virus; details: 1.5 μM
ZIKV [4] = experiment: ZIKV inhibition in human neural progenitor cells; assay type: cell-based, Zika virus; details: human iPSC-derived neural progenitor cells, IFA and qRT-PCR
ZIKV [5] = experiment: qRT-PCR of viral RNA from ZIKV-infected A549 cells; assay type: cell-based, Zika virus
viral NS3 protease = viral NS3 protease (Dengue virus type 2, UniProt P29990); experiment: Protein thermal shift assay; assay type: binding; details: PTSA
WST-8 cell proliferation = details: human
ZIKV [6] = experiment: Immunofluorescence assay; assay type: cell-based, Zika virus; details: IFA, anti-E 4G2, A549 cells
Procedure, shortened: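 ZIKV-infected cells treated with test compound or DMSO. Viral E protein detected with mouse monoclonal pan-flavivirus anti-E 4G2 and a DyLight 488 goat anti-mouse IgG secondary. Nuclei counterstained with Hoechst.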

MBP-NS3 I25A = details: I25A vs WT
ZIKV [7] = experiment: Time of addition experiment, ZIKV titer by plaque forming assay; assay type: cell-based, Zika virus; details: 0.75 μM added at time points postinfection, titers at 48 h
MBP-NS3 L58A = MBP-NS3 L58A (Dengue virus type 2, UniProt P29990, L1533A); experiment: SPR binding to MBP-NS3 mutant L58A; set-up: species or system DENV2; details: L58A vs WT
MBP-NS3 H60A = MBP-NS3 H60A (Dengue virus type 2, UniProt P29990, H1535A); assay type: binding, DENV2; details: H60A vs WT
3D organoids = experiment: Toxicity on 3D mini-brain organoids; assay type: cell-based, human; details: 1.5 μM
MBP-NS3 Y23A = MBP-NS3 Y23A (Dengue virus type 2, UniProt P29990, Y1498A); assay type: binding, DENV2; details: Y23A vs WT
[8] = Repeated oral dosing toxicity in mice; assay type: in vivo, mouse; details: repeated oral dosing 40 mg/kg/day for 7 days, N = 6
MBP-NS3 F46A = MBP-NS3 F46A (Dengue virus type 2, UniProt P29990, F1521A); assay type: binding, DENV2; details: F46A vs WT
[9] = virus production, A549 cells, 48 h postinfection
[10] = read-out: EC50-ZK (A549), virus production, A549 cells
[11] = Zika virus, A549, read-out: EC50-ZK (A549)

Q: For `CC(=O)Nc1ccc(NC(=O)c2cc(Cl)ccc2O)c(Cl)c1` [HJC0140], which EC50 (DENV2; [9]) is on record?
A: The EC50 was over 30 µM.

Q: What about the EC50 (ZIKV [1]; [10]) of the same compound?
A: The EC50 was over 30 µM.

Q: With `O=C(Nc1ccc([N+](=O)[O-])cc1Cl)c1cc(Cl)ccc1O` [Niclosamide, reference compound] as the compound, how does the IC50 (DENV2 NS2B–NS3 protease) read?
A: Its IC50 is 21.6 µM.

Q: What about the “in vivo antiviral efficacy toward ZIKV” value (ZIKV [2]) of the same compound?
A: The value was “did not show appreciable in vivo antiviral efficacy”.

Q: What about the EC50 (DENV2 replicon) of the same compound?
A: The EC50 was 2 µM.

Q: What about the EC50 (ZIKV [1]; [11]) of the same compound?
A: The EC50 was 0.48 µM.

Q: Which results are given for `CN1CCN(CCOc2ccc(Cl)cc2C(=O)Nc2ccc([N+](=O)[O-])cc2Cl)CC1` [HJC0365]?
A: EC50 (DENV2; [9]): 6.4 µM; CC50 (A549 cells): 177 µM; EC50 (ZIKV [1]; [10]): 6 µM

Q: For `Nc1ccc(NC(=O)c2cc(Cl)ccc2O)c(Cl)c1` [HJC0129], which EC50 (DENV2; [9]) is on record?
A: Its EC50 is over 30 µM.

Q: And the CC50 (A549 cells)?
A: Its CC50 is 176 µM.

Q: What about the EC50 (ZIKV [1]; [10]) of the same compound?
A: The EC50 was over 30 µM.

Q: For `NCCCCOc1ccc(Cl)cc1C(=O)Nc1ccc([N+](=O)[O-])cc1Cl` [HJC0431], which EC50 (DENV2; [9]) is on record?
A: Its EC50 is 2.2 µM.

Q: And the CC50 (A549 cells)?
A: The CC50 was 28.4 µM.

Q: What about the EC50 (ZIKV [1]; [10]) of the same compound?
A: Its EC50 is 0.36 µM.

Q: Which “high MW protein (unprocessed viral polyprotein precursor, PP)” value (ZIKV NS3) does the source give for `O=C(Nc1ccc([N+](=O)[O-])cc1Cl)c1cccc([N+](=O)[O-])c1O` [JMX0207, N-(2-Chloro-4-nitrophenyl)-2-hydroxy-3-nitrobenzamide] here?
A: Its value is “dose-dependent increase”.

Q: And the “viral NS3 protein production” value (ZIKV NS3)?
A: The value was “dose-dependent reduction”.

Q: And the “ZIKV production from 3D organoids” value (ZIKV [3]; PFU assay, 5 dpi)?
A: The value was “significantly inhibited”.

Q: And the “protection of organoid slices from ZIKV infection (immunostaining)” value (ZIKV [3]; ZIKV PRVABC59, anti-E 4G2)?
A: The value was “nearly completely protected the organoids from ZIKV infection”.

Q: What about the “ZIKV infection in the 3D organoid” value (ZIKV [3]; ZIKV-Venus, MOI 1, fluorescence imaging 7 dpi, vs DMSO) of the same compound?
A: The value was “completely abolished ZIKV infection”.

Q: And the “ZIKV protein expression and RNA synthesis in HNPCs” value (ZIKV [4])?
A: Its value is “effectively inhibited”.

Q: What about the “ZIKV RNA copy number” value (ZIKV [5]) of the same compound?
A: The value was “significantly reduced the ZIKV RNA copy number in a dose-dependent manner”.

Q: What about the “increase in Tm of the viral protein” value (viral NS3 protease) of the same compound?
A: Its value is 0.75 °C.

Q: What about the EC50 (DENV2; Dengue virus, DENV2, A549, 48 h) of the same compound?
A: The EC50 was 0.31 µM.

Q: What about the CC50 at 48 h (WST-8 cell proliferation) of the same compound?
A: Its CC50 at 48 h is 31.9 µM.

Q: What about the ZIKV antigen production (ZIKV [6]) of the same compound?
A: Its ZIKV antigen production is “greatly reduced ZIKV antigen production”.

Q: What about the “reduction of binding affinity by mutation” value (MBP-NS3 I25A) of the same compound?
A: The value was 2- to 3 fold.

Q: And the “reduction of ZIKV titer by time of addition” value (ZIKV [7])?
A: The value was “equally effective in reducing ZIKV titer even at 24 h postinfection”.

Q: And the “effect of mutation on binding” value (MBP-NS3 L58A)?
A: Its value is “abolished the binding”.

Q: What about the “reduction of binding affinity by mutation” value (MBP-NS3 H60A) of the same compound?
A: Its value is 2- to 3 fold.

Q: What about the “toxic effect on 3D organoids” value (3D organoids) of the same compound?
A: The value was “did not have any toxic effect”.

Q: What about the EC50 (ZIKV [1]; [11]) of the same compound?
A: Its EC50 is 0.3 µM.

Q: And the “effect of mutation on binding affinity” value (MBP-NS3 Y23A)?
A: Its value is “do not have any effect”.

Q: And the signs of toxicity [8]?
A: The signs of toxicity was “did not display any sign of toxicity”.

Q: And the “effect of mutation on binding affinity” value (MBP-NS3 F46A)?
A: The value was “do not have any effect”.

Q: Which EC50 (DENV2; [9]) does the source give for `O=C(Nc1ccc2c(c1)S(=O)(=O)C=C2)c1cc(Cl)ccc1O` [HJC0149] here?
A: The EC50 was 0.9 µM.

Q: What about the CC50 (A549 cells) of the same compound?
A: The CC50 was 241 µM.

Q: And the EC50 (ZIKV [1]; [10])?
A: The EC50 was 1.1 µM.

Q: For `NCCCOc1ccc(Cl)cc1C(=O)Nc1ccc([N+](=O)[O-])cc1Cl` [HJC0308], which EC50 (DENV2; [9]) is on record?
A: The EC50 was 1.4 µM.

Q: What about the CC50 (A549 cells) of the same compound?
A: Its CC50 is 17.7 µM.

Q: What about the EC50 (ZIKV [1]; [10]) of the same compound?
A: The EC50 was 6.2 µM.

Q: Which EC50 (DENV2; [9]) does the source give for `CN1CCC(Oc2ccc(Cl)cc2C(=O)Nc2ccc([N+](=O)[O-])cc2Cl)CC1` [HJC0381] here?
A: The EC50 was 1.2 µM.

Q: What about the CC50 (A549 cells) of the same compound?
A: The CC50 was 91.1 µM.

Q: What about the EC50 (ZIKV [1]; [10]) of the same compound?
A: The EC50 was 3.9 µM.
